These results are taken from PubChem BioAssay AID623985 (Broad Institute, 2012).

Where only a bound is given, the exact number is not on record here.

The assay has as its target PvdQ acylase (Pseudomonas aeruginosa). Kind of assay: PvdQ acylase enzyme activity blockers – biochemical, fluorescence, plate reader, dry powder, set 2, dose response (AID 623985). To be noted: purified PvdQ, 4-MU laurate fluorescence, 60 min. A digest of the protocol:
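Detection: fluorescence, Ex 303–367 nm, Em 440–460 nm; assay system: purified Pseudomonas aeruginosa PvdQ acylase enzyme; input: PvdQ enzyme at 0.02 µM final; probe or stimulus: 0.8 mM 4-MU laurate; times: 30 min enzyme–compound pre-incubation, then 60 min substrate reaction, room temperature; medium: Tris pH 8.0, NaCl, TCEP buffer with Triton X-100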

Turning to `N#CC(c1ccc(Cl)cc1)c1cccc(C(F)(F)F)n1` (stereo unspecified), the AC50 (commonly the concentration giving half of the maximal activity seen) is 4.16 nM.

For `N#CC(c1cccc(Cl)n1)c1ccc(Cl)cc1F` (stereo unspecified), the AC50 was 22.4 nM.

As to `N#CC(c1ccc(Cl)cc1)c1ncccc1Cl` (stereo unspecified), the AC50 was < 3 nM.

As for `CCCC(C#N)c1ccc(Cl)cc1` (stereo unspecified), the concentration at half-maximal activity (AC50) was 293 nM.

On to `N#Cc1cccc(C(C#N)c2ccccc2OC(F)(F)F)n1` (stereo unspecified), for which the half-maximal activity concentration (AC50) is 227 nM.

On to `N#CC(c1ccc(F)cc1)c1ccc(C(F)(F)F)c(Cl)n1` (stereo unspecified), for which the AC50 was 548 nM.

As for `N#CC(c1ccc(C(F)(F)F)cc1)c1ccc(C(F)(F)F)c(Cl)n1` (stereo unspecified), the AC50 was 2950 nM.

For `N#CC(c1cccc(Cl)n1)c1ccccc1OC(F)(F)F` (stereo unspecified), the AC50 was 754 nM.

On to `N#Cc1cccc(C(C#N)c2ccc(Cl)cc2)n1` (stereo unspecified), for which the AC50 is 60.6 nM.

As for `COc1cccc(C(C#N)c2ccc(F)cc2)n1` (stereo unspecified), the AC50 is 124 nM.

Regarding `Cc1cccc(C(C#N)c2ccc(Cl)cc2)n1` (stereo unspecified), the AC50 was 162 nM.

As for `Cc1ccc(C(C#N)c2ccc(Cl)cc2)nc1C#N` (stereo unspecified), the AC50 is 69.7 nM.

Turning to `N#CC(c1ccc(C(F)(F)F)cc1)c1cccc(C(F)(F)F)n1` (stereo unspecified), the AC50 was 27 nM.

Regarding `N#CC(c1ccc(Cl)cc1)c1ccc(C(F)(F)F)cn1` (stereo unspecified), the AC50 is 171 nM.

On to `N#CC(c1ccc(C(F)(F)F)c(Cl)n1)c1ccc(Cl)cc1Cl` (stereo unspecified), for which the AC50 is 2440 nM.

Turning to `Cc1ccc(C(C#N)c2ccc(F)cc2)nc1C#N` (stereo unspecified), the AC50 is 96.6 nM.

As for `N#CC(c1ccc(Cl)cc1)c1cccc(Cl)n1` (stereo unspecified), the AC50 is 17.9 nM.

With `N#CC(c1cccc(C(F)(F)F)n1)c1ccc(Cl)cc1F` (stereo unspecified), the AC50 is < 3 nM.

For `N#Cc1ccc(C(C#N)c2ccc(Cl)cc2Cl)nc1` (stereo unspecified), the AC50 was 1940 nM.

On to `N#CC(c1ccc(C(F)(F)F)c(Cl)n1)c1ccc(Cl)cc1F` (stereo unspecified), for which the concentration at half-maximal activity (AC50) was 484 nM.

In the case of `Cc1ccc(C(C#N)c2ccc(Cl)cc2)nc1` (stereo unspecified), the AC50 was 150 nM.

For the molecule `N#CC(c1cccc(C(F)(F)F)n1)c1ccccc1OC(F)(F)F` (stereo unspecified), the AC50 was 376 nM.

Regarding `CCCCC(C#N)c1ccc(C(F)(F)F)cc1` (stereo unspecified), the AC50 is 1590 nM.

Regarding `CC(C)CC(C#N)c1ccc(Cl)cc1` (stereo unspecified), the AC50 is 203 nM.

`CCCCC(C#N)c1ccc(F)cc1` (stereo unspecified): the AC50 was 45.5 nM.

Regarding `N#CC(c1ccc(C(F)(F)F)c(Cl)n1)c1ccccc1OC(F)(F)F` (stereo unspecified), the AC50 was 597 nM.

On to `N#CC(c1cccc(Cl)n1)c1ccc(Cl)cc1Cl` (stereo unspecified), for which the AC50 is 170 nM.

Turning to `Cc1ccc(C(C#N)c2ccccc2OC(F)(F)F)nc1C#N` (stereo unspecified), the AC50 is 328 nM.

`CC(C#N)(c1ccc(Cl)cc1)c1ccc(C(F)(F)F)cn1` (stereo unspecified): the AC50 was 1230 nM.

For the molecule `N#CC(c1ccc(C(F)(F)F)cc1)c1cccc(Cl)n1` (stereo unspecified), the AC50 is 357 nM.

Take `N#CC(CC1CC1)c1ccc(Cl)cc1` (stereo unspecified): the AC50 is 133 nM.

Consider `N#CC(c1ccc(F)cc1)c1cccc(C(F)(F)F)n1` (stereo unspecified), for which the AC50 is 5.02 nM.

On to `N#CC(c1ccc(Cl)cc1)c1ccc(Cl)cn1` (stereo unspecified), for which the AC50 is 73.3 nM.

For `CCCCC(C#N)c1ccc(Cl)cc1` (stereo unspecified), the AC50 was 56.9 nM.

As for `N#CC(c1ccc(Cl)cc1Cl)c1ncccc1Cl` (stereo unspecified), the AC50 was 141 nM.

On to `N#Cc1ccc(C(C#N)c2ccc(Cl)cc2)nc1` (stereo unspecified), for which the AC50 is 1310 nM.

In the case of `N#CC(c1ccc(Cl)cc1)c1ccc(C(F)(F)F)c(Cl)n1` (stereo unspecified), the AC50 is 609 nM.

On to `CCCCC(C#N)c1ccc(Cl)cc1F` (stereo unspecified), for which the half-maximal activity concentration (AC50) is 315 nM.

Regarding `N#Cc1cccc(C(C#N)c2ccc(Cl)cc2F)n1` (stereo unspecified), the AC50 is 46.7 nM.

Take `N#Cc1cccc(C(C#N)c2ccc(Cl)cc2Cl)n1` (stereo unspecified): the AC50 is 303 nM.

`CCCCC(C#N)c1ccc(Cl)cc1Cl` (stereo unspecified): the AC50 is 281 nM.
